Screens as filed in PubChem.
XBP1 UPR activ: activators of adaptive arm of unfolded protein response (XBP1) | activation, % at 20 µM | 330,000 compounds, 0.33% hits | CHO-XBP1 luciferase reporter, IRE1-XBP1 UPR activation, luminescence; percent of tunicamycin response, DMSO as zero;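 active = versus positive control, 20 µM dose yields 30% or more activation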;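 also: 100% = tunicamycin at 10 µg/mL and 0% = DMSO only wells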
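assay system = CHO-XBP1 luciferase reporter cells | amount = 1000 cells/well | buffer or medium = F12 plus 10% FBS | compound dosing = single point, 20 µM final compound, 1% DMSO | incubation = 16-18 h cell attachment at 37 °C, then 6 h compound exposure | detection = Steady-Glo luminescence read | controls = tunicamycin 10 µg/mL and vehicle-only wells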
CHOP inh: blocks CHOP induction under ER stress | CHO-K1 CHOP-promoter luciferase, tunicamycin-induced, 15-18 h | inhibition, % at 10 µM | 220,000 compounds, 3.8% hits | AID 2732;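 active = compounds that reduced the stress-induced luciferase reporter signal by more than about 70% of percent inhibition, limit read from the data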;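 also: 0% = tunicamycin plus vehicle and 100% = wells without tunicamycin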
A1 inh: inhibitors of the anti-apoptotic protein A1, read as caspase activation; MEF A1-2A-BIM cells, Caspase-Glo 3/7 luminescence, 3 h; percent of clofoctol response, vehicle zero; caspase activation, % (no concentration beside the values); 330,000 compounds, 0.066% hits; AID 2462;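 active = over half of replicate activation scores above 10%, or exactly half above 10 with the replicate mean above 10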
CHOP UPR activ: apoptotic UPR (CHOP) activation. CHO-CHOP luciferase reporter, luminescence; percent of tunicamycin response over DMSO baseline. activation, % at 10 µM. 330,000 compounds, 0.34% hits. AID 449763;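 active = at 10 µM dose, activation of 40% or more, normalized to positive control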;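 also: 100% = tunicamycin at 10 µg/mL and 0% = DMSO alone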
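System: CHO CHOP reporter cells. Amount: 500 cells per well. Buffer or medium: F12 medium, 10% FBS. Compound dosing: one dose, 10 µM in 0.5% DMSO. Incubation: 6 h compound exposure at 37 °C after overnight seeding. Technique: Steady-Glo luciferase luminescence. Benchmarks: tunicamycin and DMSO controls.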
* = called active by the depositor; / = not tested or not shown. Only a selection was taken, and hits are over-represented in it overall.

SMILES | XBP1 UPR activ | CHOP inh | A1 inh | CHOP UPR activ
O=C(CSc1nnc(CNc2ccccc2)o1)N1CCc2ccccc21 | 0.5 | 50.8 | -0.1 | -1.5
Cn1c(=O)c(-[n+]2ccccc2)c([O-])c2ccccc21 | -0.2 | -8.1 | 1.9 | -1.3
COc1ccc(/C(C)=N/OC/C(O)=C(\C#N)c2nc3ccccc3[nH]2)c(OC)c1 | 1.4 | 95.2* | -0.1 | 1.3
CN1CCN(c2ccc([N+](=O)[O-])cc2C(=O)Nc2ccccc2)CC1 | -3.1 | 8.4 | 0.3 | 0.1
O=C(Nc1nnc(-c2ccc3c(c2)CCCC3)o1)c1ccccc1 | -2.1 | 100.5* | -0.1 | -2.9
Cc1nc2cc(-c3cccc(F)c3)nn2c(C)c1CCC(=O)NC(C)CCc1ccco1 (configuration not stated) | -5.3 | 81.7* | -3.3 | -6.0
O=C(/C=C/c1ccc(Cl)cc1)N(c1ccccn1)C1CCCCC1 | -2.5 | 70.4* | 0.1 | -0.5
COc1cccc(CN2CC(C(=O)NCc3cnn(C)c3)CCC2=O)c1 (configuration not stated) | -3.9 | / | -0.6 | 1.4
CS(=O)(=O)N(Cc1ccc(C(=O)Nc2ccccc2Sc2ccccc2)cc1)c1ccccc1 | -2.2 | 76.6* | -0.8 | -1.9
CCc1ccc(NC(=O)CSc2nc3[nH]ncc3c(=O)[nH]2)cc1 | 1.6 | -4.3 | 1.7 | -0.9
N#Cc1ccc(-c2ccccc2)nc1SCCN1CCOCC1 | 2.6 | 31.6 | 0.8 | -0.5
N=C1S/C(=C\c2cccc3ccccc23)C(=O)N1c1ccc(F)cc1 | 4.1 | 98.7* | -0.3 | 2.0
Cc1ccc(S(=O)(=O)c2nc(-c3ccc(F)cc3)oc2SCC(=O)NCC2CCCO2)cc1 (configuration not stated) | 1.0 | 36.5 | 0.0 | 0.6
CCOc1ccc(NS(=O)(=O)c2ccc(NS(C)(=O)=O)cc2)cc1 | -5.8 | 1.0 | 0.3 | -2.0
Cc1ccc(N(CC(O)Cn2c3ccccc3c3ccccc32)S(C)(=O)=O)cc1 (configuration not stated) | -2.9 | 83.0* | -0.2 | 1.1
O=C(Nc1ccccc1Sc1ccccc1)c1ccccc1 | 1.7 | 91.6* | -0.2 | 0.5
CCc1nc(N2CCCCC2)c2oc3ccccc3c2n1 | -1.2 | 89.1* | 0.4 | 0.4
O=C(c1cccc(Cl)c1)c1nn(-c2ccccc2)c(=O)cc1C(F)(F)F | 3.5 | 84.9* | -0.5 | 2.2
Cc1[nH]c2ccccc2c1C(=O)COC(=O)C1CC(=O)N(Cc2ccccc2)C1 (configuration not stated) | -0.4 | 5.8 | 0.5 | -1.2
O=C(NCc1ccc2c(c1)OCO2)C1CCN(c2ncccn2)CC1 | -1.2 | 56.0 | 5.2* | 0.5
O=C(CCc1ccccc1)NC(c1cccs1)c1cc(Cl)c2cccnc2c1O (configuration not stated) | / | 89.4* | / | /
CC1CC2(CCCCC2)N2C(=O)C(=O)c3cccc1c32 (configuration not stated) | 3.4 | 75.4* | -0.4 | -0.9
COC(=O)c1cc(CN2CCN(c3ccccc3C)CC2)ccc1O | -2.4 | 72.0* | -0.3 | -3.2
Cc1ccc2c(c1)NC(=O)C(CC(=O)NCCCN1CCN(c3cc(Cl)ccc3C)CC1)O2 (configuration not stated) | -3.0 | 78.7* | 0.2 | 0.8
Cc1cc(C(=O)COC(=O)C2COc3ccccc3O2)c(C)n1CC1CCCO1 (configuration not stated) | 1.4 | 77.4* | 0.4 | -1.0
SMILES | XBP1 UPR activ | CHOP inh | A1 inh | CHOP UPR activ
O=C(CSc1nnc(C23CC4CC(CC(C4)C2)C3)o1)Nc1ccc(N2CCOCC2)c(Cl)c1 | -1.6 | 75.6* | -1.5 | 1.7
CCc1ccc(C(=O)CSc2nc3ccccc3c(=O)[nH]2)cc1 | -2.9 | 95.5* | -0.6 | -2.3
C=CCn1c(SCc2cc(=O)n3ccsc3n2)nnc1C1CCCCC1 | -3.2 | -0.6 | -0.1 | 0.9
COc1ccc(-c2cc(C(F)(F)F)nc(NCc3cccs3)n2)cc1 | -1.3 | 17.6 | 0.2 | 1.1
COC(=O)Cc1ccc(NC(=S)NNC(=O)C2CC2)cc1 | -0.8 | 6.6 | 0.7 | 0.0
Cc1nnc(NC(=O)CSc2nc3c(c(=O)n2CCc2ccccc2)SC(C)C3)s1 (configuration not stated) | 8.2 | 92.7* | 0.5 | -1.4
C/C(=N\N=C(c1ccccc1)c1ccccc1)c1cccs1 | -1.8 | 33.1 | -0.1 | 2.5
CCCCN1C(=O)C(O)(c2ccccc2)c2cc(Br)ccc21 (configuration not stated) | -1.3 | / | -1.4 | 2.3
CSC1=NC(=O)/C(=C\c2cccc3ccccc23)S1 | 1.0 | 103.1* | -0.4 | 1.4
COc1cccc(/C=N/Nc2ccc(C(=O)O)cc2)c1O | -8.7 | 100.9* | -13.4 | -10.0
O=C(O)c1cc(N/N=C/c2ccc3c(c2)OCCO3)ccc1Cl | / | 72.2* | -7.2 | /
CCc1ccc(S(=O)(=O)NCc2csc(-c3ccccc3)n2)s1 | -1.2 | 72.9* | -0.2 | -1.1
C=CCSc1n[nH]c2nc3c(c(=O)n12)C1(CCCC1)Cc1ccccc1-3 | -3.5 | 70.6* | 1.4 | -0.2
CCOc1ccc(-c2nc(CSCC(=O)N3CCN(C(=O)c4ccco4)CC3)c(C)o2)cc1 | 2.5 | 37.6 | -0.7 | 2.6
CCOc1ccc(NC(=O)Cn2sc3nc(C)cc(C)c3c2=O)cc1 | -2.3 | 25.3 | 0.7 | -0.6
O=c1cc2c(nn1Cc1c(Cl)cccc1Cl)-c1ccccc1CC2 | 2.4 | 84.5* | 0.1 | 6.0
Oc1ccccc1-c1cc(-c2ccc(F)cc2)n[nH]1 | 1.4 | / | -4.7 | 7.1
COc1cc2c(cc1OC)C(c1ccc(-c3ccccc3Cl)o1)=NCC2 | -1.8 | 42.1 | 0.2 | -1.4
CCn1c(-c2cc(-c3cc(C)ccc3C)nc3ccccc23)n[nH]c1=S | 0.0 | 3.4 | 0.0 | -2.0
Cc1ccc(/C=C/C(=O)c2ccccc(=O)c2O)c(C)c1 | 2.3 | 76.6* | -0.5 | 4.5
CCc1ccccc1NC(=O)c1cc(-c2cccc(O)c2)on1 | -0.5 | 55.4 | -0.1 | 3.3
COc1ccc(C2c3cc(OC)c(OC)cc3CCN2S(C)(=O)=O)cc1OC (configuration not stated) | 5.8 | 4.8 | / | -2.6
CC(=O)NCCc1ccc(C(=O)Cn2cnc3ccccc3c2=O)cc1 | -3.8 | / | 0.4 | 1.4
COC(=O)/C=C1\S/C(=N/N=C/c2ccc(Cl)cc2)NC1=O | -2.4 | 8.6 | -0.3 | -0.9
O=C(CCCN1C(=O)/C(=C/c2ccccc2)SC1=S)Nc1ccccc1O | -0.5 | 82.0* | 0.3 | -2.4
CCN(CC)C1CCN(C(=O)c2cc(COc3ccc(F)cc3Cl)on2)C1 (configuration not stated) | -0.5 | 7.0 | 0.3 | 0.8
Cc1ccc(CSc2nnc(-c3ccc(NS(=O)(=O)c4ccccc4)cc3)o2)cc1 | -4.0 | 71.0* | -0.4 | 2.2
O=C(O)c1ccc(/C=N/NC(=O)c2cc3c(ccc4ccccc43)o2)cc1 | -1.0 | / | -0.4 | 0.6
